The record followed here is ChEMBL document CHEMBL5143666, “Insights into the anticancer activity of chiral alkylidene-β-lactams and alkylidene-γ-lactams: Synthesis and biological investigation” (Bioorg Med Chem, 2022).

The source made the active and inactive calls. The calls are words filed in the database; no cut-off is given here.

The test system of assay [1] is A-375. Kind of assay: Cytotoxicity against human A375 cells after 48 hrs by MTT assay. The assay is classed as functional, cell-based. Particulars: A-375, 48 h. The method in brief: (§1)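 Cells seeded at 1×10^5 per well, attached overnight, then exposed to serial dilutions from 10 mM DMSO stocks (vehicle control 1% DMSO) for 48 or 72 h; triplicate wells. MTT 0.5 mg/mL, 4 h at 37 °C; formazan dissolved in acid isopropanol, absorbance read. IC50 from sigmoidal variable-slope fit of % metabolic activity vs log concentration; ≥2 independent experiments.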
A general note: Formazan colour is commonly taken as a measure of viable cells.

Assay [2] concerns OE19. The experiment in a line: Cytotoxicity against human OE19 cells after 48 hrs by MTT assay. The assay is classed as functional, cell-based. The following applies: OE19, 48 h. The method in brief: as §1
Assay [3] relates to OE19. The experiment in a line: Cytotoxicity against human OE19 cells after 72 hrs by MTT assay. It is filed as functional, cell-based. The following applies: OE19, 72 h. In outline:
as §1

Assay [4] deals with HT-1080. The experiment in a line: Cytotoxicity against human HT-1080 cells after 48 hrs by MTT assay. The assay is classed as functional, cell-based. The following applies: HT-1080, 48 h. The method in brief: as §1
The test system of assay [5] is NCI-H1299. The experiment in a line: Cytotoxicity against human H1299 cells after 48 hrs by MTT assay. The assay is classed as functional, cell-based. Particulars: NCI-H1299, 48 h. The method in brief: as §1
Assay [6] deals with Matrix metalloproteinase-9 (Homo sapiens) (UniProt P14780). Kind of assay: Inhibition of MMP9 in human HT-1080 cells at 10 uM by gelatin zymography. It is filed as cell-based.
Sequence of Matrix metalloproteinase-9 (Homo sapiens) (P14780 whole entry): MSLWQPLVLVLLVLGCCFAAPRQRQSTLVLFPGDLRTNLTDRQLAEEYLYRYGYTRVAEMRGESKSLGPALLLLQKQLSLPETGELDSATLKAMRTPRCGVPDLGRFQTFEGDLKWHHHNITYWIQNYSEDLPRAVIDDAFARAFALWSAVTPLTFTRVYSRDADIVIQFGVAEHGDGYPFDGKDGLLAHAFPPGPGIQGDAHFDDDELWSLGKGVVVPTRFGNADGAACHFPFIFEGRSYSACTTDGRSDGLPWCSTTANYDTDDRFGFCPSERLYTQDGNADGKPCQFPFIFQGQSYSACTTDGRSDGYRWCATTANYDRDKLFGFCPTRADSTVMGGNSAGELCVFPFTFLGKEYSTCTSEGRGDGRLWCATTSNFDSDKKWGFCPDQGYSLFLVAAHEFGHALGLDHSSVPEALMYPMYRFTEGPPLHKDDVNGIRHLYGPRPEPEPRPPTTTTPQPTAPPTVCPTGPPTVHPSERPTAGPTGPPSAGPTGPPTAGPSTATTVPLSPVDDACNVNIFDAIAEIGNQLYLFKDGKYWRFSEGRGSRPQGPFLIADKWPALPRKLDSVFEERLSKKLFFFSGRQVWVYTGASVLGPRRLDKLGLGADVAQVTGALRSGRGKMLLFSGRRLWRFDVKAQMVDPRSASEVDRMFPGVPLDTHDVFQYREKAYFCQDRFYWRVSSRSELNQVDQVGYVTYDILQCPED
For assay [7], the system named is A-375. Kind of assay: Induction of apoptosis in human A375 cells assessed as viable cells at 10 uM after 48 hrs by annexin-v and PI staining based flow cytometry analysis (reference value: 93.63 +/- 1.37%). It is filed as functional. Particulars: read-out: Activity. In general terms: In flow cytometry, cells or beads pass a laser one at a time.
For assay [8], the system named is A-375. Kind of assay: Induction of apoptosis in human A375 cells assessed as late apoptotic cells at 10 uM after 48 hrs by annexin-v and PI staining based flow cytometry analysis (reference value: 1.83 +/- 0.41%). The assay is classed as functional.
The subject of assay [9] is A-375. The experiment in a line: Induction of apoptosis in human A375 cells assessed as necrotic cells at 10 uM after 48 hrs by annexin-v and PI staining based flow cytometry analysis (reference value: 1.17 +/- 0.41%). The assay is classed as functional.
For assay [10], the system named is A-375. Kind of assay: Induction of cell cycle arrest in human A375 assessed as number of cells at G1 phase at 10 uM after 48 hrs by flow cytometry (reference value: 83.5 +/- 1.87 %). It is filed as functional.
For assay [11], the system named is A-375. Kind of assay: Induction of cell cycle arrest in human A375 assessed as number of cells at G2/M phase at 10 uM after 48 hrs by flow cytometry (reference value: 5.17 +/- 0.75 %). It is filed as functional.
The test system of assay [12] is A-375. The experiment in a line: Effect on reactive oxygen production in human A375 cells assessed as decrease in peroxide level at 10 uM after 48 hrs by DCFH2-DA staining based spectrophotometry. It is filed as functional, cell-based. In outline:
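A375 cells (5×10^5) attached overnight, exposed at 5 or 10 μM for 8 or 48 h. Intracellular peroxides measured with 5 μM DCFH2-DA, 45 min at 37 °C in the dark; after washing, fluorescence read at ex 485 / em 528 nm. Mean ± SD of two independent experiments in duplicate.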

Assay [13] concerns A-375. The experiment in a line: Induction of cell cycle arrest in human A375 assessed as number of cells at S phase at 10 uM after 48 hrs by flow cytometry (reference value: 11.33 +/- 1.86 %).
Assay [14] has as its system A-375. The experiment in a line: Induction of apoptosis in human A375 assessed as formation of bleb at 5 to 10 uM after 48 hrs by May-Grunwald- Giemsa staining based optical microscopic analysis. Particulars: dose 5-10 µM. The assay is classed as functional, cell-based. In outline:
(§2)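 A375 cells exposed to 5 or 10 μM for 48 h, stained with May-Grünwald Giemsa and examined by optical microscopy at 50x. Representative images taken at random for each condition.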

Assay [15] relates to A-375. Kind of assay: Induction of apoptosis in human A375 assessed as loss of cell integrity at 5 to 10 uM after 48 hrs by May-Grunwald- Giemsa staining based optical microscopic analysis. Particulars: dose 5-10 µM. The assay is classed as functional. In outline:
as §2

The subject of assay [16] is A-375. The experiment in a line: Induction of cell cycle arrest in human A375 assessed as number of cells at G1 phase at 5 uM after 48 hrs by flow cytometry (reference value: 83.5 +/- 1.87 %). The assay is classed as functional.
The test system of assay [17] is A-375. The experiment in a line: Induction of cell cycle arrest in human A375 assessed as number of cells at S phase at 5 uM after 48 hrs by flow cytometry (reference value: 11.33 +/- 1.86 %). It is filed as functional.
Assay [18] relates to A-375. The experiment in a line: Induction of cell cycle arrest in human A375 assessed as number of cells at G2/M phase at 5 uM after 48 hrs by flow cytometry (reference value: 5.17 +/- 0.75 %). It is filed as functional.

On to `CC1(C)[C@H](C(=O)OC(c2ccccc2)c2ccccc2)N2C(=O)/C(=C/C(=O)c3ccc([N+](=O)[O-])cc3)[C@H]2S1(=O)=O`, for which the values for the IC50 in assay [1] and in assay [2] were 76.7 µM and 95.5 µM, respectively.
For the compound `CC1(C)S[C@@H]2/C(=C\C(=O)c3ccccc3)C(=O)N2[C@H]1C(=O)OC(c1ccccc1)c1ccccc1`, the IC50 in assay [1] is 22.8 µM; in assay [2] it was 12.8 µM; in assay [3], 8.6 µM; in assay [4] it was 21.1 µM; in assay [5], 39 µM. The inhibition entry in assay [6] is “Active”.
With `CC1(C)[C@H](C(=O)OC(c2ccccc2)c2ccccc2)N2C(=O)/C(=C/C(=O)c3ccccc3)[C@H]2S1(=O)=O`, the IC50 in [1] was determined as 17.5 µM; in [2], 53.1 µM; in assay [4], 19.5 µM; in assay [5], 50.1 µM.
Regarding `CC(=O)/C=C1\C[C@H]2SC(C)(C)[C@H](C(=O)OC(c3ccccc3)c3ccccc3)N2C1=O`, the IC50 in assay [1], in assay [2], in assay [4] and in [5] was over 100 µM each time.
Consider `CC1(C)S[C@@H]2/C(=C\C(=O)c3cc(C(F)(F)F)cc(C(F)(F)F)c3)C(=O)N2[C@H]1C(=O)OC(c1ccccc1)c1ccccc1`, for which the IC50 in [1] was found to be 39.2 µM; in assay [2], 48.5 µM.
Regarding `CC1(C)S[C@@H]2/C(=C\C(=O)c3cc(F)cc(F)c3)C(=O)N2[C@H]1C(=O)OC(c1ccccc1)c1ccccc1`, the concentration for half-maximal inhibition (IC50) in assay [1] is 19.1 µM; in [2] it was 17.6 µM.
Take `CCOC(=O)/C=C1/C(=O)N2[C@@H]1SC(C)(C)[C@@H]2C(=O)OC(c1ccccc1)c1ccccc1`: the IC50 in assay [1] amounted to 7 µM; in [2], 11.2 µM; in assay [3], 5.3 µM; in [4], 25.1 µM; in assay [5] it was 15 µM. Moreover, the viability at 10 µM in assay [7] came out at 63%. Further, the Activity in assay [8] was 11.5%; in assay [9], 20.8%; in assay [10] it was 61.65%; in assay [11], 12.5%; in assay [13] it was 25.75%. The result in [12] was Active. Also, the inhibition result in [6] was “Active”.
Regarding `CC1(C)S[C@@H]2/C(=C\C(=O)c3ccc([N+](=O)[O-])cc3)C(=O)N2[C@H]1C(=O)OC(c1ccccc1)c1ccccc1`, the IC50 in [1] was 50.3 µM; in assay [2], 44.1 µM.
On the same counts, the results for `CC1(C)[C@H](C(=O)OC(c2ccccc2)c2ccccc2)N2C(=O)/C(=C/C(=O)c3ccc([N+](=O)[O-])cc3)[C@H]2[S+]1[O-]` (some centres undefined) are 48.2 µM and 92.4 µM.
On to `CC1(C)S[C@@H]2/C(=C\C(=O)c3ccco3)C(=O)N2[C@H]1C(=O)OC(c1ccccc1)c1ccccc1`, for which the IC50 in assay [1] is 26 µM; in [2] it was 54.3 µM; in assay [4] it was 45.5 µM; in assay [5], 61.5 µM.
Take `CC1(C)S[C@@H]2C/C(=C\C(=O)c3ccccc3)C(=O)N2[C@H]1C(=O)OC(c1ccccc1)c1ccccc1`: the figures for the concentration for half-maximal inhibition (IC50) in assay [1] and in assay [2] were over 100 µM and 73.3 µM, respectively. The compound further had an inhibition in assay [6] of 61.4%.
Take `CC1(C)S[C@@H]2/C(=C\C(=O)c3ccc(C(F)(F)F)cc3)C(=O)N2[C@H]1C(=O)OC(c1ccccc1)c1ccccc1`: the values for the concentration for half-maximal inhibition (IC50) in assay [1] and in [2] were 26.7 µM and 15.6 µM, respectively.
`CC1(C)[C@H](C(=O)OC(c2ccccc2)c2ccccc2)N2C(=O)/C(=C/C(=O)c3ccccc3)[C@H]2[S+]1[O-]` (some centres undefined): the half-maximal inhibitory concentration (IC50) in assay [1] came out at 4.5 µM; in assay [2], 23.7 µM; in assay [4] it was 65.5 µM; in assay [5], 92.4 µM. For the same compound, the viability at 10 µM in [7] is 89.2%. Moreover, the Activity came to 4.17% in assay [8] and 3% in assay [9].
With `CC1(C)S[C@@H]2/C(=C\C(=O)c3ccc(Cl)cc3)C(=O)N2[C@H]1C(=O)OC(c1ccccc1)c1ccccc1`, the values for the IC50 in assay [1] and in assay [2] were 48.6 µM and 14.6 µM, respectively.
`CC1(C)S[C@@H]2/C(=C\C(=O)OCc3ccccc3)C(=O)N2[C@H]1C(=O)OC(c1ccccc1)c1ccccc1`: the half-maximal inhibitory concentration (IC50) in assay [1] came out at 7.1 µM; in assay [2], 8.2 µM; in assay [3], 4.6 µM; in assay [4] it was 11.7 µM; in [5] it was 9.4 µM. For the same compound, the viability at 10 µM in [7] is 56.2%. Also, the Activity in assay [8] turned out to be 13%; in assay [9], 24%; in [16] it was 71.25%; in assay [17], 19.5%; in [18], 8.75%; in [10], 58.33%. For the same compound, the Activity in assay [11] is reported as 12%; in assay [13], 29.67%. Further, the outcome in assay [14], in assay [15] and in [12] was Active. Also, the inhibition entry in assay [6] is “Active”.
For `CC(=O)/C=C1/C(=O)N2[C@@H]1SC(C)(C)[C@@H]2C(=O)OC(c1ccccc1)c1ccccc1`, the half-maximal inhibitory concentration (IC50) in [1] is 63 µM; in assay [2], 51.9 µM; in assay [4], 20.8 µM; in assay [5], 24.2 µM.
For `CC1(C)S[C@@H]2/C(=C\C(=O)c3ccc(Br)cc3)C(=O)N2[C@H]1C(=O)OC(c1ccccc1)c1ccccc1`, the IC50 was determined as 29.7 µM in [1] and 13.8 µM in assay [2].
Taken in the same sequence, the figures for `CC1(C)S[C@@H]2/C(=C\C(=O)c3ccc4ccccc4c3)C(=O)N2[C@H]1C(=O)OC(c1ccccc1)c1ccccc1` were 36.5 µM and 19.5 µM.
In the case of `CC1(C)S[C@@H]2/C(=C\C(=O)c3ccc(F)cc3)C(=O)N2[C@H]1C(=O)OC(c1ccccc1)c1ccccc1`, the IC50 in assay [1] was 17.8 µM; in [2], 12.1 µM; in [3] it was 10.7 µM; in assay [4] it was 11.2 µM; in assay [5], 25.2 µM. Besides, the inhibition result in assay [6] was “Active”.
For `COC(=O)/C=C1/C(=O)N2[C@@H]1SC(C)(C)[C@@H]2C(=O)OC(c1ccccc1)c1ccccc1`, the results for the half-inhibitory concentration (IC50) in assay [1] and in [2] were 24.6 µM and 20.2 µM, respectively.
On to `CC1(C)S[C@@H]2/C(=C\C(=O)OC(c3ccccc3)c3ccccc3)C(=O)N2[C@H]1C(=O)OC(c1ccccc1)c1ccccc1`, for which the IC50 in assay [1] is 9.1 µM; in assay [2], 21.6 µM; in assay [4] it was 15.2 µM; in assay [5] it was 22.4 µM. Moreover, the viability at 10 µM in [7] turned out to be 73.5%. Moreover, the Activity in [8] was found to be 7.75%; in assay [9] it was 14.75%; in assay [10], 67.67%; in assay [11], 13%; in assay [13], 15.33%. The result in assay [12] was Active. In addition, the inhibition result in assay [6] is “Active”.
In the case of `COC(=O)/C=C1\C[C@H]2SC(C)(C)[C@H](C(=O)OC(c3ccccc3)c3ccccc3)N2C1=O`, the results for the IC50 in assay [1] and in [2] were over 100 µM and 99.7 µM, respectively. Further, the inhibition in assay [6] came out at 52.9%.

By IC50 is commonly meant the point on the concentration scale where inhibition reaches its midpoint. Lower therefore signals higher potency. What is called inhibition is the change of the read-out against control, counted positive when it falls.
